{"source": "ChEMBL document CHEMBL1833859", "about": "“Discovery of novel imidazo[1,2-a]pyrazin-8-amines as Brk/PTK6 inhibitors” (Bioorg Med Chem Lett, 2011)", "key": {"[1]": {"assay": "Cmax in mouse at 100 mg/kg, po", "assay_type": "ADME, organism-based", "parameters": "dose 100 mg/kg, route oral", "conditions": "in vivo", "procedure,_shortened": "(§1)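 Mouse pharmacokinetics, 15 animals per dose group, dosed intraperitoneally at 30 mg/kg or orally at 10, 30 or 100 mg/kg. Plasma levels were followed from 0 to 6 h.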"}, "[2]": {"assay": "AUC (0 to 6 hrs) in mouse at 100 mg/kg, po", "assay_type": "ADME, organism-based", "parameters": "time < 6 hr, dose 100 mg/kg, route oral", "conditions": "plasma", "procedure,_shortened": "as §1"}, "[3]": {"assay": "Tmax in mouse at 30 mg/kg, ip", "assay_type": "ADME, organism-based", "parameters": "dose 30 mg/kg, route intraperitoneal", "conditions": "in vivo", "procedure,_shortened": "as §1"}, "[4]": {"molecular_target": "Tyrosine-protein kinase Lck (Homo sapiens, UniProt P06239)", "sequence (P06239 whole entry)": "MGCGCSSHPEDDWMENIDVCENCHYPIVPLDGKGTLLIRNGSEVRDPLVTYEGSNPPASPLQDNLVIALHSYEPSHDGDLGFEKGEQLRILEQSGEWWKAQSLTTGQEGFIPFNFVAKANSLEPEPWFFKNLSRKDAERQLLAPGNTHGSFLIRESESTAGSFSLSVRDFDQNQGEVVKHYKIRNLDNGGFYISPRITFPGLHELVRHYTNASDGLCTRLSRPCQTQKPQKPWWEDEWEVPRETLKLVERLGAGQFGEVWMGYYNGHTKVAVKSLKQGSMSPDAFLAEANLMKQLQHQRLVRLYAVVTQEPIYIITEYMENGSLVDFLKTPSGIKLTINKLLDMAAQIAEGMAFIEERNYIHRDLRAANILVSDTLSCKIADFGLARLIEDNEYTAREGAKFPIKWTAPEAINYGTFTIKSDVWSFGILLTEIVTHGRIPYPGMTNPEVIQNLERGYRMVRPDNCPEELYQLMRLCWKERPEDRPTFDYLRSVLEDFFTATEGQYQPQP", "assay": "Inhibition of LCK"}, "[5]": {"assay": "Intrinsic clearance in human Hepatocytes assessed as per million cells", "assay_type": "ADME, cell-based, Liver, Hepatocyte"}, "[6]": {"assay": "AUC (0 to 6 hrs) in mouse at 30 mg/kg, po", "assay_type": "ADME, organism-based", "parameters": "time < 6 hr, dose 30 mg/kg, route oral", "conditions": "plasma", "procedure,_shortened": "as §1"}, "Aurora kinase B": {"molecular_target": "Aurora kinase B (Homo sapiens, UniProt Q96GD4)", "sequence (Q96GD4 whole entry)": "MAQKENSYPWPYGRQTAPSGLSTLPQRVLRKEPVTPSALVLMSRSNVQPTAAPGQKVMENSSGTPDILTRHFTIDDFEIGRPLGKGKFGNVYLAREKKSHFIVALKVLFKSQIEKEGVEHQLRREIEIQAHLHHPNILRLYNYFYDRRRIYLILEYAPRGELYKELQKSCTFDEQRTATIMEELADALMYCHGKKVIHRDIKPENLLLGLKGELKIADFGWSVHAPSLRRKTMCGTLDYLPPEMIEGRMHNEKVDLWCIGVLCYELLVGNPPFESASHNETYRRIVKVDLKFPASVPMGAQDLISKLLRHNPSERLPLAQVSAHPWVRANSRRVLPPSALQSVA", "assay": "Inhibition of AurB"}, "[7]": {"assay": "Tmax in mouse at 100 mg/kg, po", "assay_type": "ADME, organism-based", "parameters": "dose 100 mg/kg, route oral", "conditions": "in vivo", "procedure,_shortened": "as §1"}, "[8]": {"assay": "Cmax in mouse at 30 mg/kg, ip", "assay_type": "ADME, organism-based", "parameters": "dose 30 mg/kg, route intraperitoneal", "conditions": "in vivo", "procedure,_shortened": "as §1"}, "[9]": {"assay": "Tmax in mouse at 30 mg/kg, po", "assay_type": "ADME, organism-based", "parameters": "dose 30 mg/kg, route oral", "conditions": "in vivo", "procedure,_shortened": "as §1"}, "[10]": {"assay": "AUC (0 to 6 hrs) in mouse at 10 mg/kg, po", "assay_type": "ADME, organism-based", "parameters": "time < 6 hr, dose 10 mg/kg, route oral", "conditions": "plasma", "procedure,_shortened": "as §1"}, "[11]": {"assay": "Intrinsic clearance in rat Hepatocytes assessed as per million cells", "assay_type": "ADME, cell-based, Liver, Hepatocyte"}, "[12]": {"assay": "AUC (0 to 6 hrs) in mouse at 30 mg/kg, ip", "assay_type": "ADME, organism-based", "parameters": "time < 6 hr, dose 30 mg/kg, route intraperitoneal", "conditions": "plasma", "procedure,_shortened": "as §1"}, "[13]": {"assay": "Cmax in mouse at 10 mg/kg, po", "assay_type": "ADME, organism-based", "parameters": "dose 10 mg/kg, route oral", "conditions": "in vivo", "procedure,_shortened": "as §1"}, "[14]": {"assay": "Tmax in mouse at 10 mg/kg, po", "assay_type": "ADME, organism-based", "parameters": "dose 10 mg/kg, route oral", "conditions": "in vivo", "procedure,_shortened": "as §1"}, "[15]": {"assay": "Inhibition of CYP", "assay_type": "ADME"}, "[16]": {"assay": "Cmax in mouse at 30 mg/kg, po", "assay_type": "ADME, organism-based", "parameters": "dose 30 mg/kg, route oral", "conditions": "in vivo", "procedure,_shortened": "as §1"}}, "data": [{"compound": "Cc1cn2c(-c3cn[nH]c3)cnc2c(Nc2ccc(C(=O)N3CCNCC3)cc2F)n1", "values": [{"measurement": "Cmax", "setting": "[1]", "result": 1600, "unit": "nM"}, {"measurement": "AUC(0-t) at 6 h", "setting": "[2]", "result": 8.1, "unit": "µM·h"}, {"measurement": "Tmax", "setting": "[3]", "result": 0.5, "unit": "h"}, {"measurement": "IC50", "setting": "[4]", "result": "> 20", "unit": "µM"}, {"measurement": "hepatocyte CLint", "setting": "[5]", "result": 2, "unit": "µL/min/1e6 cells"}, {"measurement": "AUC(0-t) at 6 h", "setting": "[6]", "result": 1.4, "unit": "µM·h"}, {"measurement": "IC50", "setting": "Aurora kinase B", "result": "> 20", "unit": "µM"}, {"measurement": "Tmax", "setting": "[7]", "result": 4, "unit": "h"}, {"measurement": "Cmax", "setting": "[8]", "result": 17900, "unit": "nM"}, {"measurement": "Tmax", "setting": "[9]", "result": 2, "unit": "h"}, {"measurement": "AUC(0-t) at 6 h", "setting": "[10]", "result": 0.1, "unit": "µM·h"}, {"measurement": "hepatocyte CLint", "setting": "[11]", "result": 5.3, "unit": "µL/min/1e6 cells"}, {"measurement": "AUC(0-t) at 6 h", "setting": "[12]", "result": 17.1, "unit": "µM·h"}, {"measurement": "Cmax", "setting": "[13]", "result": 40, "unit": "nM"}, {"measurement": "Tmax", "setting": "[14]", "result": 6, "unit": "h"}, {"measurement": "IC50", "setting": "[15]", "result": "> 20", "unit": "µM"}, {"measurement": "Cmax", "setting": "[16]", "result": 420, "unit": "nM"}]}]}
